In ChEMBL document CHEMBL4325919, “3,5-Disubstituted-indole-7-carboxamides as IKKβ Inhibitors: Optimization of Oral Activity via the C3 Substituent” (ACS Med Chem Lett, 2018):
Values after ≈ are worked out from the molar mass of the structure shown.

Tests used:
[1] = Permeability of the compound by PAMPA; format: ADME; conditions: read-out: permeability
[2] = molecular target: T1, Inhibitor of nuclear factor kappa-B kinase subunit beta (Homo sapiens, UniProt O14920); assay: Inhibition of IKKbeta in human CD14-positive monocytes assessed as reduction in LPS-stimulated TNFalpha secretion preincubated for 30 mins followed by LPS stimulation and measured after 24 hrs by Alpha screen assay; format: cell-based
T1 sequence (O14920 whole entry): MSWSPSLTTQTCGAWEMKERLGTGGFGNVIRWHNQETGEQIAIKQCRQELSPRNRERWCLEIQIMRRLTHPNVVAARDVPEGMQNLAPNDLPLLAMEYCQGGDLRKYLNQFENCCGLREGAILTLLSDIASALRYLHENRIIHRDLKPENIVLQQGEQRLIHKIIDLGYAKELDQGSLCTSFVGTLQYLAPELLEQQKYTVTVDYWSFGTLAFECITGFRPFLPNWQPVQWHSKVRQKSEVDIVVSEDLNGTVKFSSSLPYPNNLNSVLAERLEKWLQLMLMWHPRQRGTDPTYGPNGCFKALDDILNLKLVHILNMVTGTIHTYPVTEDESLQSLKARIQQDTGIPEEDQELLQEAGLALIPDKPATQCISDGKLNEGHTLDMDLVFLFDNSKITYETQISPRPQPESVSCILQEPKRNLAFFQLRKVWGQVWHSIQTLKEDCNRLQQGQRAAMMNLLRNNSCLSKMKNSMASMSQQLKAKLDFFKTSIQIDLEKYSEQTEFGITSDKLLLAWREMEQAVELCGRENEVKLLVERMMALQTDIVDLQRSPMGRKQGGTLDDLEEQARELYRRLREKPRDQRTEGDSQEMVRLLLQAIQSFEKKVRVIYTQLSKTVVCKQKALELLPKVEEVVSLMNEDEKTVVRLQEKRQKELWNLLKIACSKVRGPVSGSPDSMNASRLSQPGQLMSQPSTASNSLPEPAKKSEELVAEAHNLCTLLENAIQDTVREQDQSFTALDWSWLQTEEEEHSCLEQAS

[3] = AUC in Sprague-Dawley rat at 2 mg/kg, po; format: ADME, organism-based; conditions: in vivo
Outline: (§1)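 Male Sprague Dawley rats, n=2 (n=3 for one compound). The i.v. leg used 5% DMSO with 20% Cavitron and the oral leg 5% DMSO with 6% Cavitron. Oral doses were 2 mg/kg, or 2.1 mg/kg where stated. The i.v. dose was 1 mg/kg. Clearance is plasma clearance.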

[4] = Plasma clearance in Sprague-Dawley rat at 2 mg/kg, po or 1 mg/kg, iv; format: ADME, organism-based; outline: as §1
[5] = Volume of distribution at steady state in Sprague-Dawley rat at 2 mg/kg, po or 1 mg/kg, iv; format: ADME, organism-based; conditions: in vivo, read-out: Vdss; outline: as §1
[6] = Half life in Sprague-Dawley rat at 2 mg/kg, po or 1 mg/kg, iv; format: ADME, organism-based; conditions: in vivo; outline: as §1
[7] = Oral bioavailability in Sprague-Dawley rat at 2 mg/kg; format: ADME, organism-based; conditions: in vivo; outline: as §1
[8] = test system: Rattus norvegicus; assay: (§2) Antiinflammatory activity in LPS-induced rat neutrophilia model assessed as inhibition of LPS-induced increase in neutrophils in bronchoalveolar lavage at 100 umol/kg, po administered 30 mins prior to 20 mins nebulized LPS challenge and measured after 4 hrs by diff quick staining based hemocytometric method relative to control; format: functional
[9] = molecular target: T1, Inhibitor of nuclear factor kappa-B kinase subunit beta; assay: Inhibition of recombinant human C-terminal GST-tagged IKKbeta (1 to 737 residues) expressed in baculovirus expression system using GST-IkBalpha substrate measured after 30 mins by TR-FRET assay
Outline: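 IKK pIC50 values are the mean of more than 2 determinations unless noted otherwise. Compounds were tested as racemic mixtures.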

[10] = Kinetic aqueous solubility of the compound by UV-HPLC analysis; format: physicochemical; conditions: buffer; read-out: Kinetic_solubility
[11] = test system: Rattus norvegicus; assay: as §2, with “50” for “100”; format: functional

Compound | Papp [1] | IC50 [2] | AUC [3] | clearance [4] | Vd [5] | half-life [6] | bioavailability [7] | inhibition in vivo at 100 µmol/kg [8] | IC50 [9] | solubility kinetic [10] | inhibition in vivo at 50 µmol/kg [11]
CCS(=O)(=O)N1CCC(c2c[nH]c3c(C(N)=O)cc(-c4ccccc4)cc23)CC1 | 25 ×10⁻⁶ cm/s | 190 nM | 1220 ng·h/mL | 16 mL/min/kg | 1 L/kg | 1.15 h | 58% | 30% | – | – | –
CC(=O)CCc1c[nH]c2c(C(N)=O)cc(-c3ccccc3)cc12 | – | – | – | – | – | – | – | – | 126 nM | – | –
NC(=O)c1cc(-c2ccccc2)cc2c(C3CCN(S(=O)(=O)CCCN4CCCC4)CC3)c[nH]c12 | 16 ×10⁻⁶ cm/s | 50 nM | 998 ng·h/mL | 4 mL/min/kg | 1 L/kg | 4.6 h | 12% | – | 10 nM | 185 µM (≈ 91.5 µg/mL) | –
NC(=O)c1cc(-c2ccccc2)cc2c([C@@H]3C[C@H]4CC[C@@H](C3)S4(=O)=O)c[nH]c12 | – | – | – | – | – | – | – | – | 79.4 nM | – | –
NC(=O)c1cc(-c2ccccc2)cc2c(C3CCC(=O)CC3)c[nH]c12 | – | – | – | – | – | – | – | – | 501 nM | – | –
NC(=O)c1cc(-c2ccccc2)cc2c(C3CCC(=O)N3)c[nH]c12 (stereo not drawn) | – | – | – | – | – | – | – | – | 39.8 nM | – | –
NCCS(=O)(=O)N1CCC(c2c[nH]c3c(C(N)=O)cc(-c4ccccc4)cc23)CC1 | 0.3 ×10⁻⁶ cm/s | 140 nM | 48 ng·h/mL | 14 mL/min/kg | 3 L/kg | 4.43 h | 3% | – | 7.94 nM | 33 µM (≈ 14.1 µg/mL) | –
NC(=O)c1cc(-c2ccccc2)cc2c(C3CCN(S(=O)(=O)CCCN4CCCCC4)CC3)c[nH]c12 | 24 ×10⁻⁶ cm/s | – | – | – | – | – | – | – | 7.94 nM | 162 µM (≈ 82.4 µg/mL) | –
NC(=O)c1cc(-c2ccccc2)cc2c(C3CCN(S(=O)(=O)CCCN4CCOCC4)CC3)c[nH]c12 | 31.8 ×10⁻⁶ cm/s | 200 nM | 2030 ng·h/mL | 8.9 mL/min/kg | 0.43 L/kg | 1.18 h | 53% | – | 31.6 nM | 36 µM (≈ 18.4 µg/mL) | 30%
NC(=O)c1cc(-c2ccccc2)cc2c(C3CCC(=O)C3)c[nH]c12 (stereo not drawn) | – | – | – | – | – | – | – | – | 79.4 nM | – | –
NC(=O)c1cc(-c2ccccc2)cc2c(C3CCN(S(=O)(=O)CCN4CCOCC4)CC3)c[nH]c12 | 31 ×10⁻⁶ cm/s | – | – | – | – | – | – | – | 7.94 nM | 41 µM (≈ 20.4 µg/mL) | –
NC(=O)c1cc(-c2ccccc2)cc2c(C3CCN(S(=O)(=O)CCCNC4CCCC4)CC3)c[nH]c12 | 14 ×10⁻⁶ cm/s | – | – | – | – | – | – | – | 20 nM | 85 µM (≈ 43.2 µg/mL) | –
NC(=O)c1cc(-c2ccccc2)cc2c(C3CCN(S(=O)(=O)CCCN4CCCCCC4)CC3)c[nH]c12 | 29 ×10⁻⁶ cm/s | – | – | – | – | – | – | – | 6.31 nM | 93 µM (≈ 48.6 µg/mL) | –
